Values joined by “and” are separate entries in the source; they are usually repeats but may differ in a detail not shown here. Identical values can stand only once.
Legend:
[1] = target: 5-hydroxytryptamine receptor 2B (Rattus norvegicus, UniProt P30994); experiment: Displacement of [3H]5-HT binding to serotonin receptor of rat fundus membranes; conditions: read-out: pA2 (converted)
[2] = test system: Rattus norvegicus; experiment: Responses made on the DOM -appropriate lever as a percent of total responses; data was collected during the 2.5 min extinction session at 7 mg/kg dose; assay type: functional
Summary of the method: (§1)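 Male Sprague-Dawley rats trained to tell racemic DOM (1.0 mg/kg) from saline in a two-lever operant task (VI-15s schedule). Drug was given 15 min before a 2.5-min nonreinforced extinction session. The read-out was DOM-appropriate lever responses as % of total responses, with about 5 rats per dose. ED50 was taken from dose-response data by Finney's method.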

[3] = species: Rattus norvegicus; experiment: Mean responses per minute during the extinction session.; assay type: functional
Summary of the method: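 Male Sprague-Dawley rats trained in a two-lever operant task to discriminate racemic DOM (1.0 mg/kg) from saline, given 15 min before a VI-15s reinforcement schedule. Test compound given by injection before a 2.5-min nonreinforced extinction session. Read-outs are DOM-lever responses as percent of total responses, and responses per minute. Values are means ±SEM over the animals responding; no responding was recorded as disruption.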

[4] = test system: Rattus norvegicus; experiment: Responses made on the DOM -appropriate lever as a percent of total responses; data was collected during the 2.5 min extinction session at 12 mg/kg dose; assay type: functional; summary of the method: as §1
[5] = target: Serotonin (5-HT) receptor; experiment: Evaluated for inhibition of specific [3H]5-HT receptor binding in rat cortex.
Summary of the method: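 Rat cortex (dorsal to rhinal sulcus) from male Sprague-Dawley rats (150–200 g), pooled, homogenized in 0.05 M Tris-HCl pH 7.4, washed four times by centrifugation with a 37 °C 10-min incubation between washes. [3H]-5-HT binding done with varying test compound concentrations in 50 mM Tris pH 7.4, 10 μM pargyline, 4 mM CaCl2, 7 min at 37 °C. Filtered on glass fibre. Specific binding taken as the difference with 1 μM metergoline.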

5-hydroxytryptamine receptor 2B, sequence (P30994 whole entry): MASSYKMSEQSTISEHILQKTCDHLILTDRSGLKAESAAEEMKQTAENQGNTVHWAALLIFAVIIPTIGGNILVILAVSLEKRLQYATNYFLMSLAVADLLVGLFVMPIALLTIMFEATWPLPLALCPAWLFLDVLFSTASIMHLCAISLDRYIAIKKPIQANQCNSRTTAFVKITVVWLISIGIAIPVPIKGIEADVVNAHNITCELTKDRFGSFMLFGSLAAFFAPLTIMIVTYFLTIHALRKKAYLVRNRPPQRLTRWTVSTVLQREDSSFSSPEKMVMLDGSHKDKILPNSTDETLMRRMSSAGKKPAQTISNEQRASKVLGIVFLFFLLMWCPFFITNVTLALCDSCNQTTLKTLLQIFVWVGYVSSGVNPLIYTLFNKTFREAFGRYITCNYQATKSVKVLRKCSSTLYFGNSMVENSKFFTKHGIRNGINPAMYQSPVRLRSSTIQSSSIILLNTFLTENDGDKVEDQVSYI

| Structure (SMILES) | Kb [1] | IC50 [5] | further results |
| --- | --- | --- | --- |
| CCN(CCN(C)C)c1ccccc1 | 537 nM |  |  |
| CN(C)CCn1cnc2ccccc21 | 138 nM |  | DOM [2]: 0%; Response rate [3]: 12.6 and 15.2; DOM [4]: 0% |
| COc1ccc2c(CCN)c[nH]c2c1 |  | 630 nM |  |
| COc1cccc2[nH]cc(CCN)c12 |  | 220 nM |  |
| NCCC1CNc2ccccc21 (centres undefined) | 2090 nM |  |  |
| CN(C)CCN1CCc2ccccc21 | 269 nM |  |  |
